Shown are actives, neighbours in structure and some others; about 2.1% of the full set was active somewhere.
Dynein cargo inh – blocks dynein driven cargo transport along microtubules | 3617.4 mouse cells, GR-EGFP nuclear translocation imaging; test concentration mostly 20 µM; stimulated with dexamethasone, 1 µM; stronger effect = lower value | z-score, hits read low | AID 1381 | 0.47% of 220,000 active;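 active = plate z-score of nuclear minus cytoplasmic receptor signal below a set negative limit, without overly bright fluorescence or cell loss, cut at about -3.5 in these data, passing the limit was not always enough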;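 note: z-score of nuclear minus cytoplasmic ring GR-EGFP intensity difference per well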
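Buffer or medium: tetracycline-free induction medium containing charcoal-stripped FBS / Reagent: dexamethasone agonist, 1.0 µM final, for 30 min / Technique: automated 10x imaging of fixed Hoechst-stained cells / Times: induction 48 h, compound 1 h, agonist 30 min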
INS promoter inh – TRM-6 insulin promoter activity inhibition | TRM-6 cells, insulin promoter-eGFP reporter, imaging; reporter expression induced with tamoxifen | inhibition, % at 2 µM | 0.9% of 130,000 active;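 active = inhibition above the mean plus 3 SD, with well images judged a real hit on visual review, cut at about 60% in these data, passing the limit was not always enough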
PERK inhibitor – human PERK inhibition, primary cell-based screen. 0.17% of 220,000 active. AID 1416. inhibition, % at 5.6 µM. CHO PERK-DD fusion, SEAP luminescence translation reporter. Q9NZJ5;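 active = inhibition above the mean inhibition of all tested compounds plus 3 SD, set separately per screening campaign, cut at about 2.9% in these data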;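 note: PERK kinase domain activated by AP20187 dimerizer at 100 nM; 0% = DMSO with dimerizer and 100% = rapamycin at 8.4 µM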
Insulin prom up – MIN6 insulin promoter up-regulation. 0.3% of 190,000 active. z-score at 5 µM. MIN6 insulin promoter-GFP reporter, high-content imaging; stronger effect = higher value;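 active = z-score above 3 at 5 µM with at least 500 cells counted in the well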
Autophagy mod – alters autophagy in cells; MEF GFP-LC3 puncta imaging; test concentration mostly 10 µM; calls only at 10 µM (by protocol); 0.98% of 190,000 active;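 active = percentage of spot-positive cells more than 3 SD above its plate mean, without a fluorescence outlier flag or 80% toxicity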;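 note: spot-positive cell cutoff set from DMSO-treated cells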
Numbers without * were called inactive; i = inactive; ? = inconclusive; / = no result given; + = active, no number.

SMILES	Dynein cargo inh	INS promoter inh	PERK inhibitor	Insulin prom up	Autophagy mod
O=C(c1ccc(Br)s1)N1CCCC1	0.58	70*	0	-0.39	i
CCN(CC)c1nc2ccccc2nc1C(C#N)C(=O)NCCc1ccccc1 (stereo not given)	0.39	-25	-2	-0.06	+
CC(=O)Nc1ccc(NC2=C(Cl)C(=O)c3ccccc3C2=O)cc1	-0.81	43	0	?	i
CC(C)C(NC(=O)OCc1ccccc1)C(=O)N1CCOCCOCCOCC1 (stereo not given)	0.35	-27	0	0.48	i
CC(C)(C)C(=O)/C(C#N)=C/c1cccs1	0.27	/	0	/	/
Cc1cc(C)c2c(=O)n(CC(=O)NCCCN3CCOCC3)sc2n1	-3.4	/	1	-1.1	i
Cc1ccc(-c2cc(NC(=O)CCl)n(-c3ccccc3)n2)cc1	-2.2	40	0	/	+
COc1ccc(C(=O)C(CN2CCOCC2)c2ccccc2)cc1 (stereo not given)	-3.4	92*	0	-3.7	i
CCN1CCN(c2cc(C)c3cc(NC(=O)c4ccc(Br)o4)ccc3n2)CC1	-0.32	0	-2	-0.79	+
Cc1ccc(S(=O)(=O)n2nc(C)cc2C)cc1	2.1	25	0	-0.91	i
CCOC(=O)c1c(-c2ccccc2)csc1NC(=O)/C(C#N)=C/c1ccc(OC)c(OC)c1	4.3	3	0	-0.21	+
Cc1cccc(NC(=O)c2cnc3sccn3c2=O)c1	0.75	/	0	-0.03	i
O=C(CN1C(=O)NC2(CCCCC2)C1=O)NCc1cccs1	0.68	-40	-1	0.27	i
O=[N+]([O-])c1cc(CN2CCCC2)ccc1Sc1ccc(Cl)cc1	-0.45	/	2	-0.82	i
NC(=O)c1ccsc1NC(=O)C1CCCN1S(=O)(=O)c1ccc(Cl)cc1 (stereo not given)	0.62	-27	-1	0.73	i
O=C1OC(/C=C/c2ccccc2)=NC/1=C/C=C/c1ccccc1	-0.71	25	1	-0.03	i
COc1ccc(CC(=O)OCC(=O)NCCc2ccccc2)cc1OC	-0.73	/	1	-0.11	i
CN(CC(O)Cn1cnc2c1c(=O)n(C)c(=O)n2C)c1ccccc1 (stereo not given)	-0.41	/	0	0.08	+
O=c1c2c3c(sc2nc2n1CCC2)CCCCC3	1	/	1	-0.3	+
CCCCn1c(SCC(=O)Nc2cc(C(F)(F)F)ccc2Cl)nnc1C(CC)N(C)C (stereo not given)	-0.024	-57	-1	-0.42	+
COc1cc(/C=C2\C(C)=C(C#N)c3nc(N)c(C#N)c(C)c32)ccc1OCC(=O)O	-0.83	/	0	-0.76	/
COc1ccccc1N1C(=O)C2CC(C)=C(C)CC2C1=O (stereo not given)	-0.94	-36	1	-0.16	i
Cc1nc([N+](=O)[O-])cn1CC(O)c1ccc(F)cc1 (stereo not given)	-0.53	/	1	0.19	/
Cc1cccc(C)c1NC(=O)COC(=O)c1c2c(nc3ccccc13)/C(=C\c1ccc3c(c1)OCO3)CCC2	-0.11	18	0	-0.51	+
O=C(Nc1ccc(OCc2ccccc2)cc1)c1ccccc1	0.069	-55	0	-0.01	i
SMILES	Dynein cargo inh	INS promoter inh	PERK inhibitor	Insulin prom up	Autophagy mod
COc1ccc(OCC(=O)Nc2ccc(S(=O)(=O)Nc3cc(C)nc(C)n3)cc2)cc1	-0.42	/	0	3.1*	i
NS(=O)(=O)c1ccc(CNC(=O)C2(c3ccc(Cl)cc3)CC2)cc1	0.3	/	0	0.81	i
Cc1ccc(SCC(=O)Nc2ccc(S(=O)(=O)Nc3nccs3)cc2)cc1	-0.85	/	1	0.15	+
O=C(CSc1ncn[nH]1)Nc1ccc(S(=O)(=O)N2CCCC2)cc1	0.18	17	2	-0.05	i
COc1ccc(OC)c(-n2c(=S)[nH]c3c(sc(=S)n3-c3ccccc3)c2=O)c1	-0.035	47	2	/	i
O=C1CC2c3ccccc3C1C1C(=O)N(CCc3ccccc3)C(=O)C21 (stereo not given)	-0.54	/	2	0.03	i
CCn1c(=O)n(CC(=O)NCc2ccco2)c(=O)c2ccccc21	-0.74	27	0	0.15	i
COc1ccc(C(=O)Nn2c(SCC(=O)c3ccc(Cl)cc3)nc3ccccc3c2=O)cc1	-1.2	83*	0	-0.42	i
Cc1ccc(NC(=O)CN2C(=O)N/C(=C/c3ccc(C)o3)C2=O)cc1	-1	-10	0	0.03	i
CCCCCCCCCCCCCCCC(=O)OC[C@H](COP(=O)([O-])OCC[N+](C)(C)C)OC(=O)CCCCCCCCCCCCCCC	-0.28	5	3.0*	/	i
COc1cc(C(=O)Nc2ccccc2C2COC(=O)C2=N)cc(OC)c1OC (stereo not given)	0.6	5	-1	-0.08	+
O=C(Nc1ccccc1Cl)O/N=C/c1ccncc1	-0.15	10	2	/	i
N#C/C(=C\c1ccc(N2CCOCC2)o1)C(=O)NCC1CCCO1 (stereo not given)	-0.89	/	2	0.95	i
COc1ccc(OCCCC(=O)Nc2ncn[nH]2)cc1	0.13	/	1	/	i
CC(C)Sc1nc(C(F)(F)F)cc(=O)n1-c1ccccc1	0.3	39	3.0*	/	i
COc1ccc(-c2ccc(/C=N/NC(=O)c3cccnc3)o2)c([N+](=O)[O-])c1	-2.4	-116	1	2.3	+
CC(=O)C(=Cc1cn(-c2ccccc2)nc1-c1ccccc1)C(C)=O	-1.6	/	0	3.2*	i
O=C(CSc1ncccn1)NC(=O)Nc1ccc2c(c1)OCCO2	-1.3	27	0	0.02	i
CC(C)n1cc(/C=C2/NC(=O)N(c3cccc(Cl)c3)C2=O)c2ccccc21	-0.97	-66	-1	0.07	+
CCc1nnc(NS(=O)(=O)c2ccc(N3C(=O)c4ccc(C(=O)O)cc4C3=O)cc2)s1	0.68	5	0	-0.5	i
COCCNC(=O)Cn1c(=O)n(Cc2ccco2)c(=O)c2ccccc21	0.14	86*	0	0.61	i
COc1ccc2nc(NC(=O)CS(=O)(=O)Cc3ccccc3)sc2c1	0.094	/	-1	0.27	+
Cc1ccc(/C=C2/SC(=O)NC2=S)o1	0.52	-35	1	0.07	i
COC(=O)c1ccc(NC(=O)Nc2ccc(F)cc2F)cc1	-0.57	/	1	-0.9	+
CCOC(=O)c1c(NC(=O)CC2Nc3ccccc3NC2=O)sc(C)c1C (stereo not given)	-0.26	3	1	-0.67	+
CC(=O)Nc1ccc(Nc2cc(C)nc3c(-c4ccc(Cl)cc4)cnn23)cc1	0.19	80*	1	/	i
CCOC(=O)C(C(=O)OCC)c1cc(Br)c2noc3c2c1C(=O)c1ccccc1-3	9.3	-35	0	2.4	+
CC(=O)c1cccc(NC(=O)C(C)N(C)CC(=O)Nc2ccc(Cl)cc2)c1 (stereo not given)	-0.27	/	0	-0.36	/
NC(=O)[C@@H]1CCNc2c(I)cc([N+](=O)[O-])cc2C(=O)N[C@@H](CCC(=O)O)C(=O)N[C@@H](CO)C(=O)N1	0.98	-5	0	1.1	i
COc1ccc2c3c1OC1CC(O)C=CC31CCN(C)C2 (stereo not given)	0.45	/	3.1*	/	/

Assay outcomes from PubChem.
